Laboratory results published in ChEMBL document CHEMBL1141892, “Syntheses and properties of the major hydroxy metabolites in humans of blonanserin AD-5423, a novel antipsychotic agent” (Bioorg Med Chem Lett, 2005).

Experiments:
[1] = target: 5-hydroxytryptamine receptor 2A (Homo sapiens, UniProt P28223); test: In vitro binding affinity against recombinant human 5-hydroxytryptamine 2A receptor […]
Outline: (§1)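 Affinities are Ki values (nM) at human D2L and human 5-HT2A receptors, reported as mean ± SEM of three independent experiments.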

D(2) dopamine receptor = D(2) dopamine receptor (Homo sapiens, UniProt P14416); test: In vitro binding affinity against recombinant human dopamine receptor D2L […]; outline: as §1
Sequence of D(2) dopamine receptor (P14416 whole entry): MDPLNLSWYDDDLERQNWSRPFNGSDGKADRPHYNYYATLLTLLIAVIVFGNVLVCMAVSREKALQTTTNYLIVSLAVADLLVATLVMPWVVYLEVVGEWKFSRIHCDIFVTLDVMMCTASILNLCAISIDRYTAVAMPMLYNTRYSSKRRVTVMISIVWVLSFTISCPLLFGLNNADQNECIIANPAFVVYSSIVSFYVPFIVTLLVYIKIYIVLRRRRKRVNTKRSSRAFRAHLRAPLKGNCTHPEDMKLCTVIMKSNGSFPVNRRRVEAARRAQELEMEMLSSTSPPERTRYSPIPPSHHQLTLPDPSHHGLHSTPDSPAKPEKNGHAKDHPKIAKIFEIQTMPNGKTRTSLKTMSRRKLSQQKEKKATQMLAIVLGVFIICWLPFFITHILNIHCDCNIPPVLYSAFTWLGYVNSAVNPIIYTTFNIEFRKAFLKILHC

Sequence of 5-hydroxytryptamine receptor 2A (P28223 whole entry): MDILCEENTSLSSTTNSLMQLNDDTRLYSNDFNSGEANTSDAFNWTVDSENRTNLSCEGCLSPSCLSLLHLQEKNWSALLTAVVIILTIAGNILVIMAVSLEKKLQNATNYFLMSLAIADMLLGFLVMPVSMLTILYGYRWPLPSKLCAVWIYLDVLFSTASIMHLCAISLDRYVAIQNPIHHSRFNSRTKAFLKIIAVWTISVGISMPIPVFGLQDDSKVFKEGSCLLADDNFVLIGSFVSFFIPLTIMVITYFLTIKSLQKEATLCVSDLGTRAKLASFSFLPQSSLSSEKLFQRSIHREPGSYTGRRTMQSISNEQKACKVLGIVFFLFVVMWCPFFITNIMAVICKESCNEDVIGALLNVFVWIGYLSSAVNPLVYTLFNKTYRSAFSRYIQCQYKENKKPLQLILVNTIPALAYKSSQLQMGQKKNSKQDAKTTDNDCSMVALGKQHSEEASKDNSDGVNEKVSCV

| Ki [1] [nM] | Ki (D(2) dopamine receptor) [nM] | SMILES |
| --- | --- | --- |
| 9.67 | 3.6 | CCN1CCN(c2cc(-c3ccc(F)cc3)c3c(n2)CC[C@H](O)CCC3)CC1 |
| 0.81 | 0.14 | CCN1CCN(c2cc(-c3ccc(F)cc3)c3c(n2)CCCCCC3)CC1 [BLONANSERIN] |

The remaining lines, values behind:

| SMILES | Ki [1] [nM] | Ki (D(2) dopamine receptor) [nM] |
| --- | --- | --- |
| CCN1CCN(c2cc(-c3ccc(F)cc3)c3c(n2)CC[C@@H](O)CCC3)CC1 | 17.9 | 11.9 |
| CCN1CCN(c2cc(-c3ccc(F)cc3)c3c(n2)CCC[C@@H](O)CC3)CC1 | 14.7 | 6.2 |
| CCN1CCN(c2cc(-c3ccc(F)cc3)c3c(n2)CCC[C@H](O)CC3)CC1 | 18.5 | 21.2 |
